The list is not random: actives were taken first. Their share in the collection is about 2.6%.
SENP8 block-1: blocks human SENP8 cleavage of Nedd8 substrate | Q96LD8 | 0.64% of 360,000 active | inhibition, % at 20 µM | recombinant SENP8, Nedd8 substrate fluorescence; in the data active means inhibition mostly above about 40%, no sharp cut-off; inactive means mostly below about 27%
Target sequence (Q96LD8 whole entry, looked up): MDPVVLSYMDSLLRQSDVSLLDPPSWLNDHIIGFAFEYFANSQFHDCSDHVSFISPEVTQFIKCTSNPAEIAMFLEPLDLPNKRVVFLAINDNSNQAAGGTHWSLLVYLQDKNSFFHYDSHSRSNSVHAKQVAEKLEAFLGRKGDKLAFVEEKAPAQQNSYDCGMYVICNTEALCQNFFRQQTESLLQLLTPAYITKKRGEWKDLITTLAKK
SENP6 block: SENP6 protease inhibition | AID 2599 | inhibition, % at 10 µM | Q9GZR1 | 1.8% of 330,000 active | Recombinant SENP6 catalytic domain, aminoluciferin luminescence;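 active means inhibition above about 50% at the single tested dose, limit read from the data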
Platelet DG rel: platelet dense granule release activity; human platelet-rich plasma, SFLLRN dense granule ATP release, luminescence; inhibition, %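 (compounds screened at 7.5 µM in platelet-rich plasma)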; 0.22% of 300,000 active;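 active means mean replicate score, as percent of positive control, at or above 50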
SENP1 inh: SENP1 (human) catalytic domain inhibition. recombinant SENP1 catalytic domain, CyPet-SUMO1-YPet FRET cleavage. inhibition, % at 10 µM. 0.21% of 360,000 active. AID 624204;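 active means inhibition at least 30% at 10 µM, raw YFP signal under a set limit, fluorescence ratio 0.5 to 1.5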
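Test system: recombinant human SENP1 catalytic domain, His6-tagged / Medium: pH 8 Tris buffer with EDTA, NaCl, BME, BSA, NP40, catalase / Also added: SUMO1 FRET substrate flanked by Cypet and Ypet, 25 nM / Times: 50 min reaction at room temperature / Signal: FRET, CFP and YFP emission / Control set: no-enzyme low control and enzyme-plus-DMSO high control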
SENP8 block-2: blocks the human protease SENP8; Q96LD8; purified SENP8, Z-RLRGG-aminoluciferin cleavage, luminescence; inhibition, % at 10 µM; 1.2% of 330,000 active; AID 2540; in the data active means inhibition above about 50%
SENP7 block: SENP7 protease inhibition | Q9BQF6 | recombinant SENP7, Z-RLRGG-aminoluciferin luminescence, 40 min | inhibition, % at 5 µM | 1.5% of 330,000 active | AID 434973;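 active means inhibition above about 50% at the single test dose, limit read from the data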
Target sequence (Q9BQF6 706-1050 limits assumed): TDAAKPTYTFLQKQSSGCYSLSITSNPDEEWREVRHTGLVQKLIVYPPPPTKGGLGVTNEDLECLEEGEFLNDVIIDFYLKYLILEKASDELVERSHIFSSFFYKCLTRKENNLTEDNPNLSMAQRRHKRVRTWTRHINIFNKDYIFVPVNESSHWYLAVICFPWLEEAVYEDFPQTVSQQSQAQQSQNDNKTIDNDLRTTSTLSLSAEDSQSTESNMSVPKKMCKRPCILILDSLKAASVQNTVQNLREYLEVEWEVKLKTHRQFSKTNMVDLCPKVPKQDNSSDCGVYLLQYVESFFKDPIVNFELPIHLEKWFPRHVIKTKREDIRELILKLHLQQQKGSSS
SENP8 confirm: human SENP8 inhibition, confirmed | inhibition, % at 12.5 µM | shares compounds with SENP7 block | Recombinant SENP8, Z-RLRGG-aminoluciferin luminescence, 60 min | 40% of 6,200 active;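 active means mean inhibition across replicates above about 50%, limit read from the data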
SENP6 conf: confirmation of human SENP6 protease inhibitors | shares compounds with SENP7 block | inhibition, % at 12.5 µM | recombinant SENP6, Z-RLRGG-aminoluciferin luminescence | 58% of 6,200 active | AID 488915
SENP7 confirm: confirmation of human SENP7 protease inhibitors | recombinant SENP7, Z-RLRGG-aminoluciferin luminescence, 40 min | inhibition, % at 12.5 µM | shares compounds with SENP7 block | 69% of 6,200 active
Casp3 select: selectivity test for SENP inhibitors: human caspase-3 inhibition; shares compounds with SENP7 block; 60% of 6,200 active; AID 488918; purified caspase-3, Z-DEVD-aminoluciferin luminescence, 60 min; inhibition, % at 12.5 µM;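 active means mean inhibition above about 50%, limit read from the data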
Luc interf: counter-screen for SENP inhibitors: luminescence interference | shares compounds with SENP7 block | inhibition, % at 12.5 µM | Pre-incubated SENP8/Z-RLRGG-aminoluciferin, luciferase luminescence interference | AID 488919 | 39% of 6,200 active;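 active means mean inhibition above about 50% when retested at one dose, limit read from the data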
Large screens that a line does not name were inactive (follow-up assays come after a bar, where shown).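 How the source made its calls, unless noted: active means mean inhibition above about 50% in the one-dose retest (limit read from the data); inactive means the rest.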

Cc1ccc(C(=O)Nc2nc3ccccc3[nH]2)cc1	SENP6 block 93.2, SENP8 block-2 93.3, SENP7 block 96.8 | SENP8 confirm inactive | SENP6 conf inactive | SENP7 confirm inactive | Casp3 select inactive | Luc interf inactive
O=C(OCC(=O)N1CCCC1=O)c1ccc(Cl)cc1[N+](=O)[O-]	none
Oc1ccc(/C=N/N(c2ccccc2)c2ccccc2)cc1O	none
Cc1noc(C)c1COC(=O)c1ccc(-c2nc3ccccc3s2)s1	none
COCCn1c(C)cc(C2=NNC(=NC3CC3)SC2)c1C	SENP6 block 75, Platelet DG rel 82, SENP8 block-2 82 | SENP8 confirm 95 | SENP6 conf 96 | SENP7 confirm 101 | Casp3 select 98 | Luc interf 68
Cc1cc2ncc(-c3cccs3)nc2cc1C	SENP6 block 93.7, SENP8 block-2 95.9, SENP7 block 97.9 | SENP8 confirm 65.9 | SENP6 conf 77.0 | SENP7 confirm 67.0 | Casp3 select 85.8 | Luc interf inactive
C=C1CCC[C@]2(C)C[C@H]3OC(=O)C(CN(Cc4ccc(OC)c(OC)c4)CC(C)O)[C@H]3CC12 (stereo partly drawn)	none
COc1ccccc1CNC(=O)N1CCN(c2ccccc2Cl)CC1	none
c1ccc(-c2noc(C3CCCCC3)n2)nc1	SENP6 block 59, SENP7 block 55 | SENP8 confirm inactive | SENP6 conf 50 | SENP7 confirm 83 | Casp3 select 79 | Luc interf inactive
COc1ccc(CCn2c(N)c(C#N)c3nc4ccccc4nc32)cc1OC	SENP6 block 62.0, SENP8 block-2 54.1 | SENP8 confirm inactive | SENP6 conf inactive | SENP7 confirm inactive | Casp3 select inactive | Luc interf inactive
COc1ccc(-c2nnc(SCc3ccccc3F)o2)cc1OC	none
Cc1nc(SCC(O)CO)c([N+](=O)[O-])[nH]1 (stereo not drawn)	none
Cc1oc2ccc(OCc3ccccc3Cl)cc2c1C(=O)O	SENP6 block 62 | SENP8 confirm inactive | SENP6 conf inactive | SENP7 confirm 51 | Casp3 select 55 | Luc interf inactive
CCOC(=O)CN1C(=O)S/C(=C\c2ccc(-c3cccc(C(=O)O)c3C)o2)C1=O	SENP6 block 55 | SENP8 confirm inactive | SENP6 conf inactive | SENP7 confirm 52 | Casp3 select inactive | Luc interf inactive
COc1ccc2c(c1)sc1nc(-c3ccccc3)cn12	SENP6 block 96, Platelet DG rel 54, SENP8 block-2 96, SENP7 block 99 | SENP8 confirm inactive | SENP6 conf 101 | SENP7 confirm 104 | Casp3 select 98 | Luc interf 99
c1ccc(Cn2ccc(-c3cnc(-c4ccccc4)s3)n2)cc1	SENP6 block 81.0, SENP8 block-2 64.1, SENP7 block 79.9 | SENP8 confirm inactive | SENP6 conf 78.0 | SENP7 confirm 91.8 | Casp3 select 62.9 | Luc interf 64.3
CCc1cc(CNC(=O)c2cc(COc3ccc(C)nc3)on2)on1	none
COc1ccc(C2C(=O)c3ccccc3C2=O)cc1	SENP6 block 57, SENP8 block-2 62 | SENP8 confirm inactive | SENP6 conf 67 | SENP7 confirm 91 | Casp3 select 84 | Luc interf 62
O=C(CNc1cccc2ccccc12)N/N=C/c1cccc(Oc2ccccc2)c1	SENP6 block 67, SENP8 block-2 51 | SENP8 confirm inactive | SENP6 conf inactive | SENP7 confirm inactive | Casp3 select inactive | Luc interf inactive
O=C1CSCC(=O)N1c1ccccc1	none
Nc1nnc(CCS(=O)(=O)c2ccc(Br)cc2)s1	none
COc1cc(C(C#N)N2N=C(c3ccccc3)CC2c2ccccc2)ccc1O (stereo not drawn)	SENP6 block 65.9, SENP7 block 78.5 | SENP8 confirm inactive | SENP6 conf inactive | SENP7 confirm inactive | Casp3 select inactive | Luc interf inactive
Nc1nc(-c2cc3ccccc3o2)cs1	SENP6 block 71 | SENP8 confirm 52 | SENP6 conf 53 | SENP7 confirm 81 | Casp3 select 56 | Luc interf inactive
CCc1nn2cc(-c3ccccc3)nc2s1	SENP6 block 94, SENP8 block-2 89, SENP7 block 96 | SENP8 confirm inactive | SENP6 conf 94 | SENP7 confirm 101 | Casp3 select 95 | Luc interf 84
CCCc1nc2ccc(Br)cn2c1Cc1ccccc1OC	none (no result: SENP6 block, Platelet DG rel, SENP8 block-2, SENP7 block)
COc1cccc(C(=O)O/N=C(\N)c2ccc([N+](=O)[O-])cc2)c1	none
Cc1ccc2nc(-c3ccc(O)c(O)c3)cn2c1	SENP6 block 71.5, SENP7 block 56.7 | SENP8 confirm 68.6 | SENP6 conf 67.4 | SENP7 confirm 90.3 | Casp3 select 84.3 | Luc interf 72.2
COc1ccc(C2C=CC(=O)CC2)c(OC)c1 (stereo not drawn)	none (no result: SENP6 block, Platelet DG rel, SENP8 block-2, SENP7 block)
COc1ccc(N2Cc3ccccc3C2=NC(=O)c2cncc(Br)c2)cc1	none
O=C(C1CCC(CNS(=O)(=O)c2cccs2)CC1)N1CCN(c2ccc(F)cc2)CC1 (stereo not drawn)	none
O=C(Nc1ccc(Cl)c(Cl)c1)Nc1ccccc1C(=O)O	SENP6 block 100, SENP8 block-2 98, SENP7 block 101 | SENP8 confirm inactive | SENP6 conf 101 | SENP7 confirm 104 | Casp3 select 100 | Luc interf 100
CN(C(=O)c1cccc(NC(=O)Cc2ccc(NC(=O)C3CCCN(C(=O)c4ccccc4)C3)cc2)c1)C1CCCC1 (stereo not drawn)	none (no result: SENP6 block, Platelet DG rel, SENP8 block-2, SENP7 block)
O=C(NCc1ccccc1)c1cccc(COc2ccc3c(c2)CCC3)c1	none
O=C1CN(C(=O)COC(=O)c2cccs2)c2ccccc2N1	none (no result: Platelet DG rel)
O=C(N/N=C/c1cccc(Oc2ccccc2)c1)c1cccc(O)c1	SENP6 block 60 | SENP8 confirm inactive | SENP6 conf inactive | SENP7 confirm 62 | Casp3 select inactive | Luc interf inactive
OCC[C@H]1C[C@@H](O)[C@H](O)[C@@]2(Cc3ccccc3CO2)O1	none (no result: Platelet DG rel)
O=C(Nc1ccc2c(c1)CCC2)c1cc(F)cc(F)c1	SENP6 block 71.7, SENP8 block-2 69.7, SENP7 block 77.4 (no result: Platelet DG rel) | SENP8 confirm inactive | SENP6 conf 78.2 | SENP7 confirm 95.4 | Casp3 select 65.4 | Luc interf inactive
O=C(O)C(c1ccccc1)C1CCCCC1O (stereo not drawn)	none (no result: SENP6 block, Platelet DG rel, SENP8 block-2, SENP7 block)
O=C(O)c1cccc(N/N=C/c2cccs2)c1	SENP6 block 99.7, SENP8 block-2 96.8, SENP7 block 99.9 | SENP8 confirm 99.6 | SENP6 conf 100.3 | SENP7 confirm 103.8 | Casp3 select 97.6 | Luc interf 99.1

Source: PubChem (several laboratories)
